How the values were obtained:
Format in all cases: in vivo, human
[1] = system: patients with postbariatric hypoglycemia (PBH); experiment: Mixed-meal tolerance testing; conditions: for GLP-1, AUC(0–180), mean value (SD) / Glucagon, AUC(0–180), mean value (SD) / Glucose, AUC(0–180), mean value (SD) / GLP-1, fasting, mean value (SD) / GLP-1, peak, mean value (SD) / Glucagon, fasting, mean value (SD) / Glucagon, peak, mean value (SD) / Glucose, AUC(peak:nadir), mean value (SD) / Glucose, fasting, mean value (SD) / Glucose, peak, mean value (SD) / Insulin, fasting, mean value (SD) / Glucose, nadir (primary endpoint), mean value (SD) / Insulin, peak (secondary endpoint), mean value (SD): 14 days, N = 17; for GLP-1, AUC(0–180), mean value (SD) / Glucagon, AUC(0–180), mean value (SD) / Glucose, AUC(0–180), mean value (SD): 0 to 180 minutes; for Glucose, nadir (primary endpoint), mean value (SD): postprandial plasma, within 3 hours of MMTT; for Insulin, peak (secondary endpoint), mean value (SD): postprandial; for Participants requiring rescue during MMTT: vs 47% with placebo
In short: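 Crossover design: 18 female patients got SC placebo for 14 days, then the test compound at 30 mg every 12 h and 60 mg each morning for 14 days each, in random order. After an overnight fast, each period ended with a 180-min MMTT: 64 g carbohydrate drink over 10 min. Plasma glucose, insulin, C-peptide, GLP-1 and glucagon were sampled every 15 min. Rescue was IV dextrose (point-of-care glucose ≤50 mg/dL with neuroglycopenic symptoms, or ≤40 mg/dL).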

[2] = system: patients with postbariatric hypoglycemia (PBH); experiment: Outpatient hypoglycemia captured by SMBG/eDiary; conditions: for Rate of Level 2 hypoglycemia, mean value (SD): SMBG <54 mg/dL; for Rate of Level 2 hypoglycemia, mean value (SD) / Rate of Level 1 hypoglycemia, mean value (SD): episodes normalized to 14 days, N = 17; for Rate of Level 1 hypoglycemia, mean value (SD): SMBG <70 mg/dL
In short: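 Outpatients logged each hypoglycaemic episode in an eDiary, using a glucometer (SMBG) over each 14-day period. Entries were symptoms, lowest SMBG, treatment, need for assistance, and postprandial or not. Levels were defined as Level 1 SMBG <70 mg/dL, Level 2 <54 mg/dL, and Level 3 needing another person's assistance. Rate was distinct episodes divided by days, normalised to 14 days. Placebo-adjusted LS means came from a mixed-effect model.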

[3] = system: patients with postbariatric hypoglycemia (PBH); experiment: Outpatient blinded continuous glucose monitoring; conditions: for No. events <54 mg/dL 8 AM-12 AM, mean value (SD) / No. events <54 mg/dL 12 AM-8 AM, mean value (SD): CGM, sustained at least 15 minutes, normalized to 14 days; for No. events <54 mg/dL 8 AM-12 AM, mean value (SD) / No. events <54 mg/dL 12 AM-8 AM, mean value (SD) / % Time <54 mg/dL 8 AM-12 AM, mean value (SD) / % Time >250 mg/dL 24 hours, mean value (SD): N = 17; for % Time <54 mg/dL 8 AM-12 AM, mean value (SD) / % Time >250 mg/dL 24 hours, mean value (SD): percentage of CGM values
In short: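 Blinded CGM was worn at home through three 14-day periods (placebo, then SC test compound 30 mg twice daily or 60 mg once daily), with two injections daily for blinding. Read-outs were % CGM values <54 mg/dL (8 am–12 am or 12 am–8 am) or >250 mg/dL, normalised to 14 days. LS means were placebo-adjusted by mixed-effect model (treatment, sequence, period fixed; subject within sequence random).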

[4] = Plasma avexitide pharmacokinetics at end of each 14-day treatment period
In short: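 Plasma for drug concentration was drawn at the end of each 14-day SC regimen (30 mg every 12 h; 60 mg each morning) on days 29 and 43. Sampling times were −90, 0, 60, 180 and 330 min […], with the trough taken immediately before the −90 min dose. C0, Cmax and AUC0-t were summarised descriptively.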

[5] = system: patients with postbariatric hypoglycemia (PBH); experiment: Safety: treatment-emergent adverse events, laboratory and physical findings
[6] = avexitide 30 mg twice daily SC, MMTT
[7] = avexitide 30 mg twice daily, MMTT
[8] = avexitide 60 mg once daily SC, MMTT
[9] = avexitide 60 mg once daily, MMTT
[10] = plasma, end of each 14-day treatment period, SC

Evidence of systemic plasma exposure ([4]; both dosing regimens): observed in all patients
Mean (AUC0-t) exposure, higher for 60 mg once daily than 30 mg twice daily [4, 10]: 40%
Peak (Cmax) exposure, higher for 60 mg once daily than 30 mg twice daily [4, 10]: 72%
Substance: exendin (9-39) [Avexitide]
Fewer participants requiring rescue during MMTT compared with placebo ([1]; avexitide 30 mg twice daily): 50%
GLP-1, AUC(0–180), mean value (SD) [1, 6]: 330.8 (140.5) h×mg/dL
Glucagon, AUC(0–180), mean value (SD) [1, 6]: 466.7 (131.2) h × mg/dL
Glucose, AUC(0–180), mean value (SD) [1, 6]: 320.0 (89.5) h × mg/dL
GLP-1, fasting, mean value (SD) [1, 6]: 12.7 (3.4) pg/mL
GLP-1, peak, mean value (SD) [1, 6]: 413.3 (193.6) pg/mL
Glucagon, fasting, mean value (SD) [1, 6]: 156.3 (0) pg/mL
Glucagon, peak, mean value (SD) [1, 6]: 196.7 (49.8) pg/mL
Glucose, AUC(peak:nadir), mean value (SD) [1, 6]: 192.3 (91.9) h × mg/dL
Glucose, fasting, mean value (SD) [1, 6]: 87.5 (6.0) mg/dL
Glucose, peak, mean value (SD) [1, 6]: 218.2 (45.2) mg/dL
Insulin, fasting, mean value (SD) [1, 6]: 4.5 (2.7) μIU/mL
Glucose, nadir (primary endpoint), mean value (SD) ([1]; avexitide 30 mg twice daily SC): 57.1 (16.5) mg/dL
Insulin, peak (secondary endpoint), mean value (SD) [1, 6]: 349.5 (156.9) μIU/mL
AUC glucose concentrations higher than placebo [1, 7]: 12%
Increase of mean plasma glucose nadir compared with placebo [1, 7]: 21%
LS mean postprandial insulin peak lower than with placebo [1, 7]: 104.53 μIU/mL
Reduction of peak insulin compared with placebo [1, 7]: 23%
Participants requiring rescue during MMTT ([1]; avexitide 30 mg twice daily): 24%
Fewer participants requiring rescue during MMTT compared with placebo ([1]; avexitide 60 mg once daily): 75%
GLP-1, AUC(0–180), mean value (SD) [1, 8]: 351.1 (127.5) h×mg/dL
Glucagon, AUC(0–180), mean value (SD) [1, 8]: 484.1 (96.7) h × mg/dL
Glucose, AUC(0–180), mean value (SD) [1, 8]: 338.1 (80.7) h × mg/dL
GLP-1, fasting, mean value (SD) [1, 8]: 12.7 (4.6) pg/mL
GLP-1, peak, mean value (SD) [1, 8]: 397.1 (150.2) pg/mL
Glucagon, fasting, mean value (SD) [1, 8]: 156.8 (2.2) pg/mL
Glucagon, peak, mean value (SD) [1, 8]: 182.9 (35.9) pg/mL
Glucose, AUC(peak:nadir), mean value (SD) [1, 8]: 204.6 (86.3) h × mg/dL
Glucose, fasting, mean value (SD) [1, 8]: 84.6 (4.2) mg/dL
Glucose, peak, mean value (SD) [1, 8]: 224.5 (47.3) mg/dL
Insulin, fasting, mean value (SD) [1, 8]: 4.1 (2.6) μIU/mL
Glucose, nadir (primary endpoint), mean value (SD) ([1]; avexitide 60 mg once daily SC): 59.2 (16.1) mg/dL
Insulin, peak (secondary endpoint), mean value (SD) [1, 8]: 357.2 (190.9) μIU/mL
AUC glucose concentrations higher than placebo [1, 9]: 18%
Increase of mean plasma glucose nadir compared with placebo [1, 9]: 26%
LS mean postprandial insulin peak lower than with placebo [1, 9]: 96.29 μIU/mL
Reduction of peak insulin compared with placebo [1, 9]: 21%
Participants requiring rescue during MMTT ([1]; avexitide 60 mg once daily): 12%
Postprandial concentrations of GLP-1 and glucagon relative to placebo ([1]; both avexitide treatment regimens, MMTT): significantly higher
Influence on fasting insulin, GLP-1, or glucagon ([1]; both dosing regimens, MMTT): no influence
Reduction of rate of SMBG <54 mg/dL (Level 2 hypoglycemia) compared with placebo ([2]; avexitide 30 mg twice daily): 40%
Reduction of rate of SMBG <70 mg/dL (Level 1 hypoglycemia) compared with placebo ([2]; avexitide 30 mg twice daily): 30%
Reduction of rate of severe hypoglycemia (Level 3) events ([2]; avexitide 30 mg twice daily): 23%
Rate of Level 2 hypoglycemia, mean value (SD) ([2]; avexitide 30 mg twice daily SC): 1.21 (1.65)
Rate of Level 1 hypoglycemia, mean value (SD) ([2]; avexitide 30 mg twice daily SC): 2.81 (2.13)
Reduction of rate of SMBG <54 mg/dL (Level 2 hypoglycemia) compared with placebo ([2]; avexitide 60 mg once daily): 60%
Reduction of rate of SMBG <70 mg/dL (Level 1 hypoglycemia) compared with placebo ([2]; avexitide 60 mg once daily): 61%
Reduction of rate of severe hypoglycemia (Level 3) events ([2]; avexitide 60 mg once daily): 56%
Rate of Level 2 hypoglycemia, mean value (SD) ([2]; avexitide 60 mg once daily SC): 0.81 (0.88)
Rate of Level 1 hypoglycemia, mean value (SD) ([2]; avexitide 60 mg once daily SC): 1.56 (1.27)
No. events <54 mg/dL 8 AM-12 AM, mean value (SD) ([3]; avexitide 30 mg twice daily SC): 2.82 (3.00)
No. events <54 mg/dL 12 AM-8 AM, mean value (SD) ([3]; avexitide 30 mg twice daily SC): 2.34 (3.03)
% Time <54 mg/dL 8 AM-12 AM, mean value (SD) ([3]; avexitide 30 mg twice daily SC): 0.99 (1.12) %
% Time >250 mg/dL 24 hours, mean value (SD) ([3]; avexitide 30 mg twice daily SC): 0.99 (1.34) %
Reduction of mean percent time with glucose <54 mg/dL ([3]; avexitide 30 mg twice daily, blinded CGM): 50%
No. events <54 mg/dL 8 AM-12 AM, mean value (SD) ([3]; avexitide 60 mg once daily SC): 3.46 (2.48)
No. events <54 mg/dL 12 AM-8 AM, mean value (SD) ([3]; avexitide 60 mg once daily SC): 3.56 (4.18)
% Time <54 mg/dL 8 AM-12 AM, mean value (SD) ([3]; avexitide 60 mg once daily SC): 1.49 (1.70) %
% Time >250 mg/dL 24 hours, mean value (SD) ([3]; avexitide 60 mg once daily SC): 0.85 (0.98) %
Reduction of mean percent time with glucose <54 mg/dL ([3]; avexitide 60 mg once daily, blinded CGM): 24%
Percent time with glucose >250 mg/dL ([3]; blinded CGM, across treatment groups): less than 1%
Serious adverse event (presyncope), reported as unrelated to study drug and self-limited ([5]; avexitide 60 mg once daily): 1
Changes in vital signs, body weight, hematology or chemistry ([5]; both dosing regimens): No clinically significant changes
Patient withdrawals ([5]; both dosing regimens): no patient withdrawals
Treatment-related serious adverse events ([5]; both dosing regimens): no treatment-related serious adverse events
Tolerability ([5]; both dosing regimens, 28 days): well tolerated

— PMC8277203 (The Journal of Clinical Endocrinology and Metabolism, 2021)
